The source made the active and inactive calls. No cut-off for these calls is given here.
What was measured:
[1] = tested on: HL-60; experiment: Induction of apoptosis in human HL60 cells assessed as PARP cleavage at 10 uM after 24 hrs by Western blotting preincubated for 2 hrs with 20 uM pancaspase inhibitor Z-VAD-FMK; type: functional, cell-based
Procedure, shortened: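 HL60 cells were pretreated with 20 μM Z-IETD-FMK, Z-LEHD-FMK or Z-VAD-FMK, then cultured with 10 μM compound for 24 h. Cleaved PARP and caspases were probed by Western blot. Three independent experiments were run.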

[2] = target: DNA topoisomerase 2-alpha (Homo sapiens) (UniProt P11388); experiment: Inhibition of human topoisomerase 2alpha-mediated prestrand-passage DNA religation after 6 mins by agarose gel electrophoresis
DNA topoisomerase 2-alpha (Homo sapiens), sequence (P11388 whole entry): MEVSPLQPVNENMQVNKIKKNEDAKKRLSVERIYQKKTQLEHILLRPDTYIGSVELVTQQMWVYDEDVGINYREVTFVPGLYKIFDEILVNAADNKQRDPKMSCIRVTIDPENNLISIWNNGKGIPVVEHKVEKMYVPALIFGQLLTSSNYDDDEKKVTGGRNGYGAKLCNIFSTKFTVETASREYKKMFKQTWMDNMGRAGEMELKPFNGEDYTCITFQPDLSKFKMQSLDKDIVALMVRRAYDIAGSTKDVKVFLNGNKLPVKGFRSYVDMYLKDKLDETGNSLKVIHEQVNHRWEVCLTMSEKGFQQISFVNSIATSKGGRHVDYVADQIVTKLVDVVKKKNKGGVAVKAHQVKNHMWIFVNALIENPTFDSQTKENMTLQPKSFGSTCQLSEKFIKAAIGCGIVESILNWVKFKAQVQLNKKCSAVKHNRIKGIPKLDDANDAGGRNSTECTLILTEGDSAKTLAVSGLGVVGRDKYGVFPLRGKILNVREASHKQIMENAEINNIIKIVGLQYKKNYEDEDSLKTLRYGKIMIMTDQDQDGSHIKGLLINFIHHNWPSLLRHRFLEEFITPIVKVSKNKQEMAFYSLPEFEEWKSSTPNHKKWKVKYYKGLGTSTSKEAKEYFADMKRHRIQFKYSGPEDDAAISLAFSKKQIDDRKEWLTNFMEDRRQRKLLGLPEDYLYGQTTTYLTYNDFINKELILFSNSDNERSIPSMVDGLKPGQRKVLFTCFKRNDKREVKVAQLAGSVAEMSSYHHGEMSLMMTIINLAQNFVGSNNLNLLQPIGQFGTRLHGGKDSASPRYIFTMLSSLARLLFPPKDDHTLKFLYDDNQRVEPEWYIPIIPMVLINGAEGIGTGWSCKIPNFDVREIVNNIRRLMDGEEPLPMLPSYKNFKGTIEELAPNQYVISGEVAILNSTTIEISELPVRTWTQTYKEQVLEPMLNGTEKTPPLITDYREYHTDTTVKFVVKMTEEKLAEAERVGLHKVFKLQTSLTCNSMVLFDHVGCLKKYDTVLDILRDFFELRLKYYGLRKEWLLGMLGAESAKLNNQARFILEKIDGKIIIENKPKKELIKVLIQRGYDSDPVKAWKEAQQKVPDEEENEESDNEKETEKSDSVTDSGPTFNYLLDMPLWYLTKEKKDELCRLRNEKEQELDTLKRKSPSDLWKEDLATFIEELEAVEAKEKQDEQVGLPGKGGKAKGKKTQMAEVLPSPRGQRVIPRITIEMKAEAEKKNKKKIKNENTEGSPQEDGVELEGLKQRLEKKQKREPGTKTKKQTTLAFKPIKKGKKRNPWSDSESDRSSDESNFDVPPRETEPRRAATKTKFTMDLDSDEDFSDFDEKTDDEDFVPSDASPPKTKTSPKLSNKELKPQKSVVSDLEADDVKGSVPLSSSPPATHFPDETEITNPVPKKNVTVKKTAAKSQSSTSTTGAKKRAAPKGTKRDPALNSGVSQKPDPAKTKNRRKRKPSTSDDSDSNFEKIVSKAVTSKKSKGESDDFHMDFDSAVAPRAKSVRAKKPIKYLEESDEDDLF
Procedure, shortened: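 Topo II (6 units) with 0.25 μg supercoiled pBR322 in cleavage buffer with 5 mM CaCl2; equilibrium at 37 °C for 6 min. Compound added just before religation. Cleavage complex trapped with EDTA, NaCl added to block recleavage, samples put on ice. Religation started with cold MgCl2 (8.5 mM final), stopped with SDS, then 1% agarose electrophoresis.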

[3] = tested on: MCF7; experiment: Selectivity ratio of IC50 for human HMEC cells to IC50 for MCF7 cells
[4] = tested on: KB; experiment: Drug resistance index, ratio of IC50 for vincristine-resistant human KB cells to IC50 for human KB cells; type: functional
[5] = tested on: KB; experiment: Cytotoxicity against vincristine-resistant human KB cells over expressing P-glycoprotein after 72 hrs by SRB assay; type: functional, cell-based
Procedure, shortened: (§1)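 Adherent human tumour lines were seeded and exposed in triplicate to graded compound concentrations at 37 °C for 72 h. Growth was read by sulforhodamine B staining. IC50 (50% growth inhibition) was obtained by the Logit method from at least three independent experiments and reported as mean ± SD.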

[6] = tested on: MCF7; experiment: Cytotoxicity against human MCF7 cells after 72 hrs by SRB assay; type: functional, cell-based; details: MCF7, 72 h; procedure, shortened: as §1
[7] = tested on: HMEC; experiment: Selectivity ratio of IC50 for human HMEC cells to IC50 for A549 cells
[8] = tested on: HMEC; experiment: Selectivity ratio of IC50 for human HMEC cells to IC50 for HL60 cells
[9] = tested on: HL-60; experiment: Cytotoxicity against human HL60 cells after 72 hrs by MTT assay; type: functional, cell-based; details: HL-60, 72 h
Procedure, shortened: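 Cells were treated in triplicate with graded concentrations for 72 h at 37 °C and read by MTT. IC50 is the concentration giving 50% growth inhibition, derived by the Logit method from at least three independent experiments and given as mean ± SD.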

[10] = target: DNA topoisomerase 2-alpha (Homo sapiens) (UniProt P11388); experiment: Induction of human topoisomerase 2alpha-mediated poststrand-passage DNA cleavage after 6 mins by agarose gel electrophoresis
Procedure, shortened: (§2)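 Supercoiled pBR322 (0.25 μg) was incubated with 6 units of topo II in cleavage buffer containing 5 mM MgCl2 at 37 °C for 6 min; the post-strand-passage reactions also received 1 mM APPNHP. Reactions were stopped with SDS and proteinase K, digested at 50 °C for 30 min, heated to 70 °C, and run on 1% agarose gels.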

[11] = tested on: MCF7; experiment: Drug resistance index, ratio of IC50 for adriyamycin-resistant human MCF7 cells to IC50 for human MCF7 cells; type: functional
[12] = target: DNA topoisomerase 2-alpha (Homo sapiens) (UniProt P11388); experiment: Induction of human topoisomerase 2alpha-mediated prestrand-passage DNA cleavage after 6 mins by agarose gel electrophoresis; procedure, shortened: as §2
[13] = tested on: HMEC; experiment: Selectivity ratio of IC50 for human HMEC cells to IC50 for HCT116 cells
[14] = tested on: HCT-116; experiment: Induction of apoptosis in human HCT116 cells assessed as accumulation at G2/M phase at 5 uM after 24 hrs using PI staining based flow cytometric analysis (reference value: 24.23%)
[15] = tested on: HL-60; experiment: Induction of apoptosis in human HL60 cells assessed as decrease in procaspase 3 expression after 24 hrs by Western blotting; type: functional, cell-based
Procedure, shortened: (§3)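 Cells (2×10^5/mL) were exposed to 2.5–10 μM for 24 h, then whole-cell lysates were made. Pro-/cleaved caspase-3, caspase-8, pro-/cleaved caspase-9, PARP (116 kDa full length, 85 kDa fragment) and Bid were probed by Western blot with ECL detection.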

[16] = tested on: HL-60; experiment: Induction of apoptosis in human HL60 cells assessed as increase in cleaved caspase 3 levels after 24 hrs by Western blotting; type: functional, cell-based; procedure, shortened: as §3
[17] = tested on: A-431; experiment: Cytotoxicity against human A431 cells after 72 hrs by SRB assay; type: functional, cell-based; details: A-431, 72 h, pooled result: one value given for 15 cell lines, strains, targets or settings; procedure, shortened: as §1
[18] = tested on: HL-60; experiment: Induction of apoptosis in human HL60 cells assessed as DNA ladder formation at 10 uM after 1.5 to 24 hrs using Annexin-V/PI double-staining by flow cytometric analysis; type: functional, cell-based
Procedure, shortened: (§4)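 HL60 cells were treated with 2.5, 5.0, 7.5 or 10.0 μM for 24 h for DNA ladder analysis, representative of three experiments. Apoptotic fractions were measured after 2.5–10 μM for 24 h, or 10 μM over a time course, by Annexin/PI staining and flow cytometry (early plus late apoptotic cells), as mean ± SD of three experiments.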

[19] = tested on: HL-60; experiment: Induction of apoptosis in human HL60 cells assessed as DNA ladder formation at 2.5 to 10 uM after 24 hrs using Annexin-V/PI double-staining by flow cytometric analysis; type: functional; procedure, shortened: as §4
[20] = tested on: HCT-116; experiment: Induction of apoptosis in human HCT116 cells assessed as accumulation at G0/G1 phase at 5 uM after 24 hrs using PI staining based flow cytometric analysis (reference value: 48.77%)
[21] = tested on: HMEC; experiment: Selectivity ratio of IC50 for human HMEC cells to IC50 for BxPC3 cells
[22] = tested on: HCT-116; experiment: Cytotoxicity against human HCT116 cells after 72 hrs by SRB assay; type: functional, cell-based; details: HCT-116, 72 h; procedure, shortened: as §1
[23] = tested on: HMEC; experiment: Selectivity ratio of IC50 for human HMEC cells to IC50 for A431 cells
[24] = tested on: HL-60; experiment: Induction of apoptosis in human HL60 cells assessed as increase in cleaved PARP levels after 24 hrs by Western blotting; type: functional, cell-based; procedure, shortened: as §3
[25] = tested on: HL-60; experiment: Induction of apoptosis in human HL60 cells assessed as activation of caspase 9 at 2.5 to 10 uM after 24 hrs by Western blotting; type: functional, cell-based; procedure, shortened: as §3

`COC1O[C@H](C)[C@@H](C)c2c(C)c3c(c(O)c21)[C@@H]1O[C@H](C)[C@@H](C)c2c(C)c(O)c([C@H]4O[C@H](C)[C@@H](C)c5c(C)c(O)cc(O)c54)c(c21)O3` (stereo not given in full) [TRICITRINOL B] was tested, and the Activity [1] was “inactive”, the inhibition [2] was “Dose-dependent effect” and the “Ratio IC50” value [3] was 2. For the same compound, the “Ratio IC50” value [4] was 0.94, the IC50 [5] was 4.6 µM and the IC50 [6] was 5.76 µM. For the same compound, the “Ratio IC50” value [7] was 2, the “Ratio IC50” value [8] was 2 and the IC50 [9] was 3.2 µM. The Activity [10] was “Dose-dependent effect”, the “Ratio IC50” value [11] was 1.28 and the Activity [12] was “Dose-dependent effect”. For the same compound, the “Ratio IC50” value [13] was 2, the Activity [14] was 42.06% and the Activity [15] was “Dose-dependent effect”. For the same compound, the Activity [16] was “Dose-dependent effect”, the IC50 [17] was 4.83 µM and the Activity [18] was “Active”. For the same compound, the Activity [19] was 10%, the Activity [20] was 37.52% and the “Ratio IC50” value [21] was 2. For the same compound, the IC50 [22] was 4.82 µM, the “Ratio IC50” value [23] was 2 and the Activity [24] was “Dose-dependent effect”. For the same compound, the Activity [25] was “Active”.
